Screens deposited in PubChem by several laboratories.
In the library only some 2% were active in any assay of this set; here they are far more common.
FLuc act counter: affects firefly luciferase, flagging false hits in luciferase stimulation screens | 200,000 tested, under 10 active | P08659 | activation factor at 10 µM | AID 1027 | ATPlite luciferase biochemical, luminescence, 10 min; 0 = ATP-free wells, 1 = DMSO control;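 active = luciferase activation factor, scaled between plate controls, of at least 2 with compound at 10 µM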
Target sequence (P08659 whole entry, looked up): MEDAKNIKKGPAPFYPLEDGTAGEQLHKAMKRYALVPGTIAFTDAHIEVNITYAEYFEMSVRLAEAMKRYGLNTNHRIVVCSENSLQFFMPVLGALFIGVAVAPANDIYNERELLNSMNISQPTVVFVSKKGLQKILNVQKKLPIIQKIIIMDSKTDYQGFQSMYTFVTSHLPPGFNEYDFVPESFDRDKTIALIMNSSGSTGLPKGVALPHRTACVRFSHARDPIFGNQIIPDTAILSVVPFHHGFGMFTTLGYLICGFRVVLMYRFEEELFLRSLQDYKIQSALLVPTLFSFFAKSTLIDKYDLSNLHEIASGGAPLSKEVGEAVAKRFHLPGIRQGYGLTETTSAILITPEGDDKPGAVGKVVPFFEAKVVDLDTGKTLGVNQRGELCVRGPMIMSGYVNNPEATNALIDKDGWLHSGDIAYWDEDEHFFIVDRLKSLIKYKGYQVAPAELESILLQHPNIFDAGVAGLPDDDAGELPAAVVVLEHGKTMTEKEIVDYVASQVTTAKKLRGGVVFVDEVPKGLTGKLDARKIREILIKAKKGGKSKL
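Material: Luciferase/luciferin reagent mix | Doses: Test compounds dosed from 2 mM stocks in 100% DMSO | Timing: 10 min incubation after luciferase reagent addition, room temperature | Measured by: Luminescence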
PPC-1+TRAIL kill: compounds killing PPC-1 cancer cells with TRAIL present (potentiator screen, no TRAIL-free arm); AID 1443; PPC-1 cells + TRAIL, ATPLite viability luminescence; cell killing (% activity), % at 4 µM or 5 µM; actives 0.41% (n = 220,000);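 active = cell killing above 50% in the first pass at 4 µM, then a duplicate retest at 5 µM averaging 50% or more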;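 note: plate controls were cells with TRAIL plus DMSO for no effect and medium-only wells lacking cells for full effect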
HSP90 refold inh: HSP90 refolding inhibition in rabbit reticulocyte lysate. actives 0.91% (n = 290,000). inhibition, % at 5.6 µM. AID 1789. luciferase refolding luminescence, 3 h;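 active = inhibition above the screen-wide mean plus 3 SD, computed separately per campaign, cut at about 16% in these data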;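 note: 0% = DMSO wells and 100% = 60 µM geldanamycin wells; inhibitors lower the luminescence because luciferase stays unfolded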
TRAIL sens C8: sensitizes caspase-8 expressing cells to TRAIL | NB7+C8 cells + TRAIL, ATPlite viability luminescence | inhibition (viability loss, TRAIL sensitization), % at 10 µM | actives 1% (n = 360,000) | AID 624354;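 active = compounds causing at least 50% loss of cell viability in the single-dose screen, relative to plate controls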
FLuc inh counter: inhibits firefly luciferase, flagging false hits in luciferase inhibition screens. P08659. ATPLite firefly luciferase biochemical luminescence, 10 min. actives 1.5% (n = 200,000). inhibition, % at 10 µM. AID 1006;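 active = inhibition above about 50% when tested at 10 µM, limit read from the data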
Numbers without * were called inactive; x = not tested or not shown.

SMILES	FLuc act counter	PPC-1+TRAIL kill	HSP90 refold inh	TRAIL sens C8	FLuc inh counter
CSc1ccc(/C=N/NC(=O)c2cc(O)cc(O)c2)cc1	0.3	22	-1	46	74*
CC[C@H](C)[C@@H]1NC(=O)[C@@H](CC(C)C)NC(=O)[C@H](C(C)C)NC(=O)[C@H]2CSSC[C@H](NC1=O)C(=O)N2	x	x	x	94*	x
CCC(C)Nc1ccc(NC(C)CC)cc1 (centres undefined)	x	x	x	77*	x
CSc1nc2ccc(NC(=O)C3=NNC(=O)CC3)cc2s1	1	7	0	0	4
COc1ccccc1/C=C/C=N/n1c(-c2cc(-c3ccccc3)n[nH]2)n[nH]c1=S	x	10	1	58*	x
CCOc1ccc(NC(=O)/C=C/c2ccccc2)c([N+](=O)[O-])c1	1	2	0	-4	0
Cc1cc(Nc2ccccc2)c2c([N+](=O)[O-])ccc(C)c2n1	1	22	-3	6	-4
COc1ccc(NC(=O)CSc2nc3[nH]ncc3c(=O)n2-c2ccccc2OC)cc1OC	1	71*	6	-16	-1
O=C(NN1CCOCC1)C12CC3CC(CC(C3)C1)C2	1	12	-4	3	-2
CCOc1ccc(NC(=O)CCc2nnc3ccc(N4CCC5(CC4)OCCO5)nn23)cc1	x	x	-3	-4	x
COc1cc(OC)c(N(C)S(=O)(=O)c2cccc(C(=O)Nc3nccs3)c2)cc1Cl	x	x	x	6	x
O=C(NOCc1ccccc1)c1ccccc1	x	x	x	12	x
Cc1nc(Nc2cc(F)ccc2C)c2nnn(Cc3ccccc3)c2n1	x	x	3	-1	x
O=c1c2ccccc2c(/C=N/c2nnc(Cc3ccccc3)s2)c(O)n1-c1ccc(Cl)cn1	0.5	-4	1	9	50*
O=c1c2c(nc3cc(-c4ccc(F)cc4)[nH]n13)CCC2	0.5	34	6	26	51*
COc1ccc(C(CNc2ccc(S(=O)(=O)N3CCN(C)CC3)cc2[N+](=O)[O-])N(C)C)cc1 (centres undefined)	x	x	x	3	x
Cc1cc2c3ccccc3ncn2n1	x	3	2	-6	x
CN(C)N=Nc1ccc(-c2cn(Cc3ccccc3)cn2)cc1	x	x	-1	-10	x
COCCCn1c(C(=O)Nc2ccc3c(c2)OCO3)cc2c(=O)n3cccc(C)c3nc21	x	x	x	54*	x
O=C(N/N=C/c1ccc(Br)cc1)c1ccc(Br)o1	0.4	16	-5	33	58*
O=C1NC(=S)N/C1=C\c1ccc(N2CCOCC2)cc1	0.2	38	6	9	78*
CCCCCCCC[n+]1cccc2c3ccccc3ccc21	1.1	44	1	59*	-7
O=C(c1cc(-c2ccc(F)cc2)on1)N1CCCCCC1	x	x	17*	16	x
Cc1noc(C)c1C(=O)N1CCCC(C)(C(=O)NS(=O)(=O)C2CC2)C1 (centres undefined)	x	x	x	-15	x
Clc1ccc(-n2nnc(-c3ncc[nH]3)n2)cc1Cl	x	x	x	-2	x
SMILES	FLuc act counter	PPC-1+TRAIL kill	HSP90 refold inh	TRAIL sens C8	FLuc inh counter
O=C(c1cc(-c2cccc(Cl)c2)on1)N1CCOCC1	x	x	0	7	x
O=C1N=C(N2CCN(c3ccccc3)CC2)S/C1=C\c1ccco1	0.4	29	4	1	61*
O=C(N/N=C/c1cn(-c2ccccc2)nc1-c1cc2ccccc2o1)c1cccnc1	0.8	34	-4	55*	19
Cc1cc2nc(-c3cccnc3SCC(=O)NC3CC3)[nH]c2cc1C	0.3	21	0	x	70*
COc1ccc(Cn2cc(CN3CC(N4CC=CC4)CS3(=O)=O)nn2)cc1 (centres undefined)	x	x	x	-4	x
CCC1CCCCN1S(=O)(=O)c1ccc(NC(=O)c2nc(S(C)(=O)=O)ncc2Cl)cc1 (centres undefined)	x	x	9	92*	x
CC(C)c1ccc(/C=N\NC(=O)c2ccc(Cn3cccn3)o2)cc1	0.3	21	14	33	72*
CCOC(=O)C(=O)N(Nc1ccccc1C)c1ccccc1C	1	x	3	-6	-5
C=CCN(CC=C)Cc1cc(=O)oc2cc(C)cc(C)c12	x	x	x	-11	x
CC(=O)/C(C#N)=C1\NC(=O)C(Cc2ccccc2C)S1 (centres undefined)	x	24	3	23	x
CCOC(=O)CNC(=O)CSc1nc(-c2ccc(OC)cc2)ns1	0.7	21	-6	54*	32
O=C(N/N=C/c1cccc([N+](=O)[O-])c1O)c1cccs1	0.3	13	-3	42	67*
Cc1ccc(C(=O)OCC(=O)N(CC(C)C)c2c(N)n(Cc3ccccc3)c(=O)[nH]c2=O)s1	x	x	2	-6	x
Cc1ccc(S(=O)(=O)Cc2cc(F)c([N+](=O)[O-])cc2[N+](=O)[O-])cc1	x	x	2	65*	x
COc1cccc(C(O)c2nc(-c3cncnc3)cs2)c1 (centres undefined)	x	x	x	-5	x
N/C(=N\OC(=O)c1ccc(Cl)cc1[N+](=O)[O-])c1ccccn1	x	x	9	31	x
O=C(N/N=C/c1ccsc1)c1ccccn1	0.5	0	7	19	52*
COc1ccc(/C=C/C(=O)NC(=S)Nc2ccccn2)cc1	x	x	-1	51*	x
N/C(=N\OC(=O)c1cccs1)c1cccnc1	x	x	-3	-9	x
CC(C)CC(NC(=O)c1ccc(Cl)cc1)C(=O)OCC(=O)c1ccc2c(c1)NC(=O)CO2 (centres undefined)	1	-6	2	73*	-4
Cc1ccc(C)c(C(=O)CN2C(=O)c3ccccc3S2(=O)=O)c1	1	10	-10	23	-2
COc1ccc(-n2nc(C(=O)NCC(=O)N3CCN(c4ccccc4F)CC3)c3ccccc3c2=O)cc1	x	x	-1	72*	x
CN(C)Cc1csc(Nc2ccc(C(=O)c3ccccc3)cc2)n1	x	x	x	5	x
Cc1ccc(N2C(=O)CC(C)(C)CC2=O)cc1Cl	x	x	-4	-3	x
O=C(NCC1CCCO1)c1cc(-c2ccc(Cl)cc2Cl)on1 (centres undefined)	0.3	45	4	45	71*
SMILES	FLuc act counter	PPC-1+TRAIL kill	HSP90 refold inh	TRAIL sens C8	FLuc inh counter
COc1ccc(-c2nnc(SCC#N)o2)cc1	1	10	0	4	0
c1ccc(Cn2ncc3c(N4CCCCC4)ncnc32)cc1	1.1	5	2	9	-6
COC(=O)c1ccc2c(=O)n(-c3ccc(OC)cc3)c(=S)[nH]c2c1	1	9	-4	-1	2
CC(C)(C)NC(=O)CSc1nc2cccnc2n1C1CCCCC1	x	x	-1	-14	x
Cc1c(C(=O)NCCC#N)sc(=O)n1Cc1ccccc1F	x	x	x	2	x
CC(=O)c1cccc(NC(=O)c2ccc3c(Cl)c4c(nc3c2)CCCC4)c1	0.8	10	6	15	20
O=C(Nc1cccc(S(=O)(=O)N2CCCCCC2)c1)c1ccc2ccccc2n1	1	12	3	21	0
CN(C)S(=O)(=O)c1ccc(-c2cn3ccccc3n2)cc1	0.3	46	5	60*	74*
Cc1nc(NC(=S)NC(=O)c2ccccc2)sc1C	x	19	-3	63*	x
O=C(c1nc2ccc(Cl)cn2c1CN1CCC[C@H]1CO)N1CCCCCCC1	x	x	-4	-11	x
CC(CCc1ccccc1)NC(=O)C1CCC1 (centres undefined)	x	x	x	26	x
Cc1ccc(C(=O)Nc2nc(=O)n(C(=O)CC(C)C)s2)cc1	0.9	13	1	-10	5
